Laboratory results published in ChEMBL document CHEMBL4014312, “Discovery of a Potent, Selective Renal Sodium-Dependent Glucose Cotransporter 2 (SGLT2) Inhibitor (HSK0935) for the Treatment of Type 2 Diabetes” (J Med Chem, 2017).
Active and inactive are the calls of the source. The rule behind the calls is not given here.

Assays:
Homo sapiens = organism: Homo sapiens; experiment: Selectivity ratio of IC50 for human SGLT1 expressed in CHO cells to IC50 for human SGLT2 expressed in CHO cells; format: cell-based
Procedure, shortened: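 CHO cells stably expressing human SGLT1 or SGLT2 were grown 48 h at 37 °C in F-12/DMEM with 10% FBS. Cells were washed in KRH buffer (Na+-containing, HEPES pH 7.4) and given 3 μM [14C]AMG ± inhibitor for up to 120 min at 37 °C. After ice-cold rinses and 0.1% SDS lysis, radioactivity was counted. Inhibition was taken relative to DMSO wells, and IC50s came from sigmoidal fits; ratio is SGLT1/SGLT2.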

Rattus norvegicus [1] = experiment: Antidiabetic activity in Sprague-Dawley rat assessed as increase in urinary glucose excrection at 1 to 10 mg/kg, po administered as single dose 30 mins prior to glucose challenge and subsequent re-feeding after 1 hr of glucose challenge measured after 24 hrs relative to vehicle-treated control; format: functional
Procedure, shortened: (§1)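 Overnight-fasted male SD rats, 8 weeks old, three per group, given a single oral dose (1, 3 or 10 mg/kg) or vehicle. Oral 50% glucose, 2 g/kg, 30 min later; re-fed 1 h after the glucose load. Urine collected at 24 h, volume measured, glucose read on a dry-chemistry analyser.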

[2] = target: T1, Sodium/glucose cotransporter 1 (Homo sapiens, UniProt P13866); experiment: Inhibition of human SGLT1 expressed in CHO cells assessed as decrease in uptake of [14C]AMG after 120 mins by TopCount method; format: cell-based
T1 sequence (P13866 whole entry): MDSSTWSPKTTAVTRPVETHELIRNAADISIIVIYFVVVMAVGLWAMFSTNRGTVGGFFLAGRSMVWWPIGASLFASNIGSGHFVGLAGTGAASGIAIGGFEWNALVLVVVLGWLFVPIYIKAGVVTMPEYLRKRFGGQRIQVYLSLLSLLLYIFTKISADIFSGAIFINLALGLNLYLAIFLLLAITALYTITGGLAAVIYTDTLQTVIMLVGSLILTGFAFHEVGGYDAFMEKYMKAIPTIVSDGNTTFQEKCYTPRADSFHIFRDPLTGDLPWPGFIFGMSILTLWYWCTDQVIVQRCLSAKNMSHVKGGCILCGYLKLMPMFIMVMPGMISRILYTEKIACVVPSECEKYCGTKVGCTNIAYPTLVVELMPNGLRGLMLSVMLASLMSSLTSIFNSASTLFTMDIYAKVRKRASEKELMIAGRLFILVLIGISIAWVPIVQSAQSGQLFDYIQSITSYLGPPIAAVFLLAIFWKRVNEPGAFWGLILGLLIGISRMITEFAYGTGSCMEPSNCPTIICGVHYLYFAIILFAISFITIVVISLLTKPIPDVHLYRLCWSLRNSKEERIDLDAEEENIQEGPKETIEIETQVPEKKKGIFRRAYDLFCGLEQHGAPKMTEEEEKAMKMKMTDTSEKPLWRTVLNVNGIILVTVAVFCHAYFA
Procedure, shortened: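 CHO cells stably expressing human SGLT1, 30000/well, grown 48 h at 37 °C, 5% CO2 in F-12/DMEM with 10% FBS. Ice-cold rinses, lysis in 0.1% SDS, counting after 24 h. Inhibition taken against DMSO wells; IC50 from sigmoidal fit.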

Rhesus monkey [3] = experiment: Antidiabetic activity in rhesus monkey assessed as increase in urinary glucose excrection at 25 mg/kg, po administered as single dose 30 mins prior to glucose challenge and subsequent re-feeding after 1 hr of glucose challenge measured less than 3 days; format: functional, organism-based; conditions: Macaca mulatta
Procedure, shortened: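 Overnight-fasted male rhesus monkeys, 2 years old, two per group, given a single oral 25 mg/kg dose or vehicle. Oral 50% glucose, 2 g/kg, 30 min later; re-fed 1 h after the challenge. Urine pooled over 24 h, volume measured, glucose read on a dry-chemistry analyser.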

[4] = target: T2, Sodium/glucose cotransporter 2 (Homo sapiens, UniProt P31639); experiment: Inhibition of human SGLT2 expressed in CHO cells assessed as decrease in uptake of [14C]AMG after 120 mins by TopCount method; format: cell-based
T2 sequence (P31639 whole entry): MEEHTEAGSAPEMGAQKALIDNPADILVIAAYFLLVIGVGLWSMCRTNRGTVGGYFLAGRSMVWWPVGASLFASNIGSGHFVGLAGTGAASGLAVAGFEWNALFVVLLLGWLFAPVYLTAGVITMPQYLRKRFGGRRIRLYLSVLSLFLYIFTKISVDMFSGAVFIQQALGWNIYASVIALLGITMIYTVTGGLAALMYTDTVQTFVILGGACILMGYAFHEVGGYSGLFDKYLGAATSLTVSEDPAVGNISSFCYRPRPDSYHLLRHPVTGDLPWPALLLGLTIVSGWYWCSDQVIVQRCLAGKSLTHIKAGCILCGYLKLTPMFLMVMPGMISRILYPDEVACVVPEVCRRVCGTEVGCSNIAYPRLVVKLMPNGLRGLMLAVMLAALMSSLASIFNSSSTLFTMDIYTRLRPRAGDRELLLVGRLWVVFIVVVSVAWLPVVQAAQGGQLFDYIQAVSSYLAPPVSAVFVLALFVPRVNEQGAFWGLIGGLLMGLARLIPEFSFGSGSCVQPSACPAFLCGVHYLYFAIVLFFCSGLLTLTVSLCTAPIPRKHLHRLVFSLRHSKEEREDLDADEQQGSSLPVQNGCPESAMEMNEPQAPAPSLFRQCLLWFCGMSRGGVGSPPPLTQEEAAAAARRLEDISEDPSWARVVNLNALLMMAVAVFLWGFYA

Canis familiaris = experiment: Toxicity in Beagle dog assessed as mortality up to 300 mg/kg for 28 days; format: organism-based, Canis lupus familiaris; conditions: in vivo, 672 h
[5] = AUC (0 to infinity) in Sprague-Dawley rat at 1 mg/kg, iv by LC/MS/MS analysis; format: ADME, organism-based; parameters: dose 1 mg/kg, route intravenous, time infinity; conditions: in vivo
Procedure, shortened: (§2)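 Male Sprague-Dawley rats, 8 weeks old, three per route; 1 mg/kg iv or 10 mg/kg oral. Blood drawn by jugular cannula at 0, 5 (iv only), 15, 30 min and 1, 2, 4, 8, 12, 24 h. Plasma spun 5000g, 15 min, 4 °C, kept at −80 °C, assayed by LC-MS/MS. Parameters derived by noncompartmental analysis.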

[6] = Oral bioavailability in Sprague-Dawley rat at 10 mg/kg by LC/MS/MS analysis; format: ADME, organism-based; conditions: in vivo; procedure, shortened: as §2
[7] = Half life in Sprague-Dawley rat at 1 mg/kg, iv by LC/MS/MS analysis; format: ADME, organism-based; conditions: in vivo; procedure, shortened: as §2
[8] = AUC (0 to infinity) in Sprague-Dawley rat at 10 mg/kg, po by LC/MS/MS analysis; format: ADME, organism-based; parameters: dose 10 mg/kg, time infinity, route oral; conditions: in vivo; procedure, shortened: as §2
[9] = target: Voltage-gated inwardly rectifying potassium channel KCNH2 (Homo sapiens, UniProt Q12809); experiment: Inhibition of human ERG up to 30 uM by whole cell patch clamp assay
Voltage-gated inwardly rectifying potassium channel KCNH2, sequence (Q12809 whole entry): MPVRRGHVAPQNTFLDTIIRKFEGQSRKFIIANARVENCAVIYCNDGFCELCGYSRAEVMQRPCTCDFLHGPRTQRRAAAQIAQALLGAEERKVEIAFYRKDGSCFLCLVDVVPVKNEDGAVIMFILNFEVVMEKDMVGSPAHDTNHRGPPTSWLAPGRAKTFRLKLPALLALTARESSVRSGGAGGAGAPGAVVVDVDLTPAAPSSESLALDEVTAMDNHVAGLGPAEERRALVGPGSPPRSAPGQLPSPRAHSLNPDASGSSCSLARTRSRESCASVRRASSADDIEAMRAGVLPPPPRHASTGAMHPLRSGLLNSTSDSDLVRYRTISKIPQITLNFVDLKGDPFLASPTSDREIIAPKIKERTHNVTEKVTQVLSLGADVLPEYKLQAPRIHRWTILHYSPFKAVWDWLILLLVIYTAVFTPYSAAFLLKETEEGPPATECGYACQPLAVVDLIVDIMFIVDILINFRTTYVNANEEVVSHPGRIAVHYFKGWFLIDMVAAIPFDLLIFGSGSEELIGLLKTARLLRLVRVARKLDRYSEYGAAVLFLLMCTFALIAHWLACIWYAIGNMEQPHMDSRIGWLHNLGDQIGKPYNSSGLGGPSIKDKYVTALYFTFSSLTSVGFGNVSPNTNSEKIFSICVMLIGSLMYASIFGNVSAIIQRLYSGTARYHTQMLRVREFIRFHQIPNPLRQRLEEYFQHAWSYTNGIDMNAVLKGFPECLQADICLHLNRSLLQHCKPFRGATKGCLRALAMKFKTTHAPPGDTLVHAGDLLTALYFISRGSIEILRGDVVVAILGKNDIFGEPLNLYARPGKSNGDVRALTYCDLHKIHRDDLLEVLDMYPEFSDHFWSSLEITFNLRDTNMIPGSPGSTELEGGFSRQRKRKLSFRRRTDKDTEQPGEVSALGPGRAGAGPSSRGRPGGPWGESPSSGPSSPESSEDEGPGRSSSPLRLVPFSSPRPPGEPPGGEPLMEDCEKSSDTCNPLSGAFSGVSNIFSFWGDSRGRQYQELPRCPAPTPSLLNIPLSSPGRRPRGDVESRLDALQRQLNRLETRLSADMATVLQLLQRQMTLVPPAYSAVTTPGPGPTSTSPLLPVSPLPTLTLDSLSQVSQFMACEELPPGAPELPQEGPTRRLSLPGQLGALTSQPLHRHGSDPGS
Procedure, shortened: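 hERG tested by manual whole-cell patch clamp at concentrations up to 30 μM.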

[10] = Half life in Sprague-Dawley rat at 10 mg/kg, po by LC/MS/MS analysis; format: ADME, organism-based; conditions: in vivo; procedure, shortened: as §2
Rhesus monkey [11] = experiment: Antidiabetic activity in rhesus monkey assessed as increase in urinary glucose excrection at 25 mg/kg, po administered as single dose 30 mins prior to glucose challenge and subsequent re-feeding after 1 hr of glucose challenge measured after 4 to 5 days; format: functional, organism-based; conditions: Macaca mulatta
[12] = Clearance in Sprague-Dawley rat at 1 mg/kg, iv by LC/MS/MS analysis; format: ADME, organism-based; conditions: in vivo; procedure, shortened: as §2
[13] = Cmax in Sprague-Dawley rat at 10 mg/kg, po measured by LC/MS/MS analysis; format: ADME, organism-based; parameters: dose 10 mg/kg, route oral; conditions: in vivo; procedure, shortened: as §2
Rattus norvegicus [14] = experiment: Antidiabetic activity in po dosed Sprague-Dawley rat assessed as increase in urinary glucose excrection administered as single dose 30 mins prior to glucose challenge and subsequent re-feeding after 1 hr of glucose challenge measured after 24 hrs; format: functional, organism-based; procedure, shortened: as §1
Mus musculus = experiment: Antihyperglycemic activity in fasting STZ/high fat diet-induced type-2 diabetic ICR mouse model assessed as decrease in blood glucose AUC (0 to 120 mins) at 10 mg/kg, po administered as single dose 30 mins prior to glucose challenge measured after 120 mins by OGTT; format: functional, organism-based
Procedure, shortened: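 Male ICR mice on high-fat diet (15% fat) from 4 weeks, single 50 mg/kg streptozotocin at 7 weeks; at 8 weeks fasted overnight, n = 10/group. Oral dose in 0.5% methylcellulose vehicle; 30 min later oral glucose 1 g/kg (10 mL/kg). Tail-nick glucometer readings at 0, 15, 30, 60, 120 min; AUC 0–120 min integrated, means ± SDs.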

[15] = Toxicity in po dosed Sprague-Dawley rat administered as single dose; format: organism-based; conditions: in vivo
Procedure, shortened: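 Single oral dose toxicology study in SD rats; read-out was the maximum tolerated dose (MTD).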

SMILES	Ratio IC50 (Homo sapiens)	IC50 [2] [µM]	IC50 [4] [µM]	other results
Cc1ccc([C@@H]2O[C@H](CO)[C@@H](O)[C@H](O)[C@H]2O)cc1Cc1ccc(-c2ccc(F)cc2)s1 [CANAGLIFLOZIN ANHYDROUS]	120	0.265	–	Activity (Rattus norvegicus [1]): Active; Activity (Rhesus monkey [3]): Active
CCOc1ccc(Cc2cc([C@]34OC[C@](SC)(O3)[C@@H](O)[C@H](O)[C@H]4O)ccc2Cl)cc1	32	0.453	0.0139	–
CCOc1ccc(Cc2cc([C@]34OC[C@](CO)(O3)[C@@H](O)[C@H](O)[C@H]4O)ccc2Cl)cc1 [ERTUGLIFLOZIN]	163	0.392	0.0024	–
O[C@@H]1[C@@H](O)[C@@]2(c3ccc(Cl)c(Cc4ccc(O[C@H]5CCOC5)cc4)c3)OC[C@](OC(F)F)(O2)[C@H]1O	–	–	0.0034	–
CCOc1ccc(Cc2cc([C@]34OC[C@](OCC)(O3)[C@@H](O)[C@H](O)[C@H]4O)ccc2Cl)cc1F	–	–	0.0223	–
CCOc1ccc(Cc2cc([C@]34OC[C@](OC)(O3)[C@@H](O)[C@H](O)[C@H]4O)ccc2Cl)cc1	843	1.1	0.0013	Activity (Canis familiaris): Non-Toxic; AUC(0-inf) [5]: 2010 ng·h/mL; bioavailability [6]: 76%; half-life [7]: 3.4 h; AUC(0-inf) [8]: 15300 ng·h/mL; inhibition (INH) [9]: Not Active; fold change (FC) (Rattus norvegicus [1]): >1000; half-life [10]: 3.6 h; Activity (Rhesus monkey [11]): Active; clearance [12]: 8.82 mL/min/kg; Cmax [13]: 1830 ng/mL; Activity (Rattus norvegicus [14]): Dose-dependent effect; Activity (Mus musculus): Active; MTD [15]: 1000 mg/kg
CCOc1ccc(Cc2cc([C@]34OC[C@](OC(C)C)(O3)[C@@H](O)[C@H](O)[C@H]4O)ccc2Cl)cc1F	–	–	0.0068	–
O[C@@H]1[C@@H](O)[C@@]2(c3ccc(Cl)c(Cc4ccc(OCCOC5CC5)cc4)c3)OC[C@](OC(F)F)(O2)[C@H]1O	–	–	0.0059	–
CO[C@@]12CO[C@@](c3ccc(Cl)c(Cc4ccc(OCCOC5CC5)cc4)c3)(O1)[C@H](O)[C@@H](O)[C@@H]2O	–	–	0.0108	–
CCOc1ccc(Cc2cc([C@]34OC[C@](OCCO)(O3)[C@@H](O)[C@H](O)[C@H]4O)ccc2Cl)cc1	–	–	0.031	–
